From ChEMBL document CHEMBL4033667, “Design, synthesis, and identification of a novel napthalamide-isoselenocyanate compound NISC-6 as a dual Topoisomerase-IIα and Akt pathway inhibitor, and evaluation of its anti-melanoma activity” (Eur J Med Chem, 2017)

What was measured:
Format in all cases: functional, cell-based
[1] = Antiproliferative activity against human 1205 Lu cells harboring BRAF V600E mutant after 72 hrs by MTT assay
Summary of the method: (§1)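 MTT viability in melanoma lines grown in DMEM with 10% FBS and pen/strep at 37 °C, 5% CO2. 3000 cells/well, settled overnight, then exposed to compound (0 to 50 µM) in triplicate for 24, 48 or 72 h. MTT (5.0 mg/mL solution) added 3 h before termination. IC50 from non-linear regression (variable slope), mean ± SD.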

[2] = Antiproliferative activity against human 1205 Lu cells harboring BRAF V600E mutant after 24 hrs by MTT assay; summary of the method: as §1
[3] = Antiproliferative activity against human A375M cells harboring BRAF V600E mutant after 24 hrs by MTT assay; summary of the method: as §1
[4] = test system: CHL-1; assay: Antiproliferative activity against human CHL-1 cells harboring wild type BRAF after 72 hrs by MTT assay; conditions: CHL-1, 72 h; summary of the method: as §1
[5] = test system: UACC-903; assay: Antiproliferative activity against human UACC-903 cells harboring BRAF V600E mutant after 24 hrs by MTT assay; conditions: UACC-903, 24 h; summary of the method: as §1
[6] = Antiproliferative activity against human A375M cells harboring BRAF V600E mutant after 72 hrs by MTT assay; summary of the method: as §1
[7] = Antiproliferative activity against human A375M cells harboring BRAF V600E mutant after 48 hrs by MTT assay; summary of the method: as §1
[8] = Antiproliferative activity against human 1205 Lu cells harboring BRAF V600E mutant after 48 hrs by MTT assay; summary of the method: as §1
[9] = test system: CHL-1; assay: Antiproliferative activity against human CHL-1 cells harboring wild type BRAF after 24 hrs by MTT assay; conditions: CHL-1, 24 h; summary of the method: as §1
[10] = test system: UACC-903; assay: Antiproliferative activity against human UACC-903 cells harboring BRAF V600E mutant after 48 hrs by MTT assay; conditions: UACC-903, 48 h; summary of the method: as §1
[11] = test system: UACC-903; assay: Antiproliferative activity against human UACC-903 cells harboring BRAF V600E mutant after 72 hrs by MTT assay; conditions: UACC-903, 72 h; summary of the method: as §1
[12] = test system: CHL-1; assay: Antiproliferative activity against human CHL-1 cells harboring wild type BRAF after 48 hrs by MTT assay; conditions: CHL-1, 48 h; summary of the method: as §1

**Q.** For `O=C1c2cccc3cccc(c23)C(=O)N1CCCCN=C=[Se]`, which IC50 [1] is on record?
**A.** 15.4 µM

**Q.** What about the IC50 [2] of the same compound?
**A.** 13.1 µM

**Q.** What about the IC50 [3] of the same compound?
**A.** 19.4 µM

**Q.** What about the IC50 [4] of the same compound?
**A.** 8.9 µM

**Q.** And the IC50 [5]?
**A.** 13.1 µM

**Q.** And the IC50 [6]?
**A.** 28.4 µM

**Q.** And the IC50 [7]?
**A.** 21 µM

**Q.** And the IC50 [8]?
**A.** 15.9 µM

**Q.** And the IC50 [9]?
**A.** 9.7 µM

**Q.** And the IC50 [10]?
**A.** 9.2 µM

**Q.** What about the IC50 [11] of the same compound?
**A.** 12 µM

**Q.** And the IC50 [12]?
**A.** 8 µM

**Q.** For `N=C(N)[Se]CCN1C(=O)c2cccc3cc([N+](=O)[O-])cc(c23)C1=O`, which IC50 [1] is on record?
**A.** 39.6 µM

**Q.** And the IC50 [2]?
**A.** > 50 µM

**Q.** And the IC50 [3]?
**A.** > 50 µM

**Q.** What about the IC50 [4] of the same compound?
**A.** 13.5 µM

**Q.** And the IC50 [5]?
**A.** > 50 µM

**Q.** What about the IC50 [6] of the same compound?
**A.** 25.8 µM

**Q.** What about the IC50 [7] of the same compound?
**A.** > 50 µM

**Q.** What about the IC50 [8] of the same compound?
**A.** > 50 µM

**Q.** What about the IC50 [9] of the same compound?
**A.** > 50 µM

**Q.** What about the IC50 [10] of the same compound?
**A.** 18.1 µM

**Q.** What about the IC50 [11] of the same compound?
**A.** 14 µM

**Q.** And the IC50 [12]?
**A.** 8.5 µM
